Assay results reported in ChEMBL document CHEMBL1765064, “Discovery of potent and selective inhibitors of ataxia telangiectasia mutated and Rad3 related (ATR) protein kinase as potential anticancer agents” (J Med Chem, 2011).

Columns and labels:
[1] = target: T1, Serine/threonine-protein kinase ATR (Homo sapiens, UniProt Q13535); test: Inhibition of full length recombinant ATR after 24 hrs by radiometric phosphate incorporation assay
In short: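 Radiometric [γ-33P]ATP incorporation into target peptide. Full-length ATR and ATM were made in-house; DNA-PK was purchased. Kinase, buffer and peptide were premixed, then compound was added in DMSO (7% final DMSO). Reactions started with ATP at 25 °C and were stopped with phosphoric acid (100 mM final) plus ATP (0.66 μM final). Peptide was captured on phosphocellulose, washed, and scintillation-counted.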

[2] = target: Serine-protein kinase ATM (Homo sapiens, UniProt Q13315); test: Inhibition of full length recombinant ATM after 24 hrs by radiometric phosphate incorporation assay
[3] = target: DNA-dependent protein kinase catalytic subunit (Homo sapiens, UniProt P78527); test: Inhibition of DNAPK after 2 hrs by radiometric phosphate incorporation assay
[4] = target: Cytochrome P450 3A4 (Homo sapiens, UniProt P08684); test: Inhibition of CYP3A4; format: ADME
[5] = target: T1, Serine/threonine-protein kinase ATR; test: Inhibition of ATR in human HT-29 cells assessed as hydroxyurea-induced phosphorylation of H2AX by immunofluorescence microscopy; format: cell-based
[6] = Permeability from apical to basolateral side of human Caco2 cells; format: ADME, cell-based; conditions: Caco-2, read-out: permeability
[7] = Permeability from basolateral to apical side of human Caco2 cells; format: ADME, cell-based; conditions: Caco-2, read-out: permeability
[8] = test system: HCT-116; test: Cytotoxicity against human HCT116 cells after 96 hrs by MTS assay; format: functional, cell-based; conditions: HCT-116, 96 h
In short: (§1)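 Exponentially growing cells were plated and left to adhere overnight. Compounds were added at the indicated concentrations for 96 h. MTS reagent was then added, and absorbance at 490 nm was read 1 h later as a measure of cell density.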

[9] = test system: HFL1; test: Cytotoxicity against human HFL1 cells at up to 20 uM after 96 hrs by MTS assay; format: cell-based; conditions: hfl1, 96 h; in short: as §1
[10] = test system: HCT-116; test: Potentiation of cisplatin-induced cytotoxicity against human HCT116 cells at 0.62 uM after 96 hrs by MTS assay; format: functional
In short: (§2)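 Exponentially growing cells (ATCC lines, kept per supplier) plated and left to adhere overnight, then given inhibitor at 0.62 μM combined with cisplatin at the indicated concentrations for 96 h. Cell density read by MTS reagent, absorbance at 490 nm 1 h after addition. Fold change in cisplatin potency taken as potentiation. Synergy judged by MacSynergy analysis.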

[11] = test system: HFL1; test: Potentiation of cisplatin-induced cytotoxicity against human HFL1 cells at 0.62 uM after 96 hrs by MTS assay; format: cell-based; conditions: hfl1, 96 h; in short: as §2
[12] = target: T1, Serine/threonine-protein kinase ATR; test: Competitive inhibition of full length recombinant ATR Morrison equation analysis
In short: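 Mean IC50s were plotted against ATP concentration and fit to the tight-binding competitive-inhibition equation IC50 = Ki(1 + [ATP]/Km) + [E]/2 to obtain Ki.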

[13] = target: Serine/threonine-protein kinase mTOR (Homo sapiens, UniProt P42345); test: Inhibition of mTOR by radiometric phosphate incorporation assay

Chain of Serine-protein kinase ATM (Q13315 whole entry): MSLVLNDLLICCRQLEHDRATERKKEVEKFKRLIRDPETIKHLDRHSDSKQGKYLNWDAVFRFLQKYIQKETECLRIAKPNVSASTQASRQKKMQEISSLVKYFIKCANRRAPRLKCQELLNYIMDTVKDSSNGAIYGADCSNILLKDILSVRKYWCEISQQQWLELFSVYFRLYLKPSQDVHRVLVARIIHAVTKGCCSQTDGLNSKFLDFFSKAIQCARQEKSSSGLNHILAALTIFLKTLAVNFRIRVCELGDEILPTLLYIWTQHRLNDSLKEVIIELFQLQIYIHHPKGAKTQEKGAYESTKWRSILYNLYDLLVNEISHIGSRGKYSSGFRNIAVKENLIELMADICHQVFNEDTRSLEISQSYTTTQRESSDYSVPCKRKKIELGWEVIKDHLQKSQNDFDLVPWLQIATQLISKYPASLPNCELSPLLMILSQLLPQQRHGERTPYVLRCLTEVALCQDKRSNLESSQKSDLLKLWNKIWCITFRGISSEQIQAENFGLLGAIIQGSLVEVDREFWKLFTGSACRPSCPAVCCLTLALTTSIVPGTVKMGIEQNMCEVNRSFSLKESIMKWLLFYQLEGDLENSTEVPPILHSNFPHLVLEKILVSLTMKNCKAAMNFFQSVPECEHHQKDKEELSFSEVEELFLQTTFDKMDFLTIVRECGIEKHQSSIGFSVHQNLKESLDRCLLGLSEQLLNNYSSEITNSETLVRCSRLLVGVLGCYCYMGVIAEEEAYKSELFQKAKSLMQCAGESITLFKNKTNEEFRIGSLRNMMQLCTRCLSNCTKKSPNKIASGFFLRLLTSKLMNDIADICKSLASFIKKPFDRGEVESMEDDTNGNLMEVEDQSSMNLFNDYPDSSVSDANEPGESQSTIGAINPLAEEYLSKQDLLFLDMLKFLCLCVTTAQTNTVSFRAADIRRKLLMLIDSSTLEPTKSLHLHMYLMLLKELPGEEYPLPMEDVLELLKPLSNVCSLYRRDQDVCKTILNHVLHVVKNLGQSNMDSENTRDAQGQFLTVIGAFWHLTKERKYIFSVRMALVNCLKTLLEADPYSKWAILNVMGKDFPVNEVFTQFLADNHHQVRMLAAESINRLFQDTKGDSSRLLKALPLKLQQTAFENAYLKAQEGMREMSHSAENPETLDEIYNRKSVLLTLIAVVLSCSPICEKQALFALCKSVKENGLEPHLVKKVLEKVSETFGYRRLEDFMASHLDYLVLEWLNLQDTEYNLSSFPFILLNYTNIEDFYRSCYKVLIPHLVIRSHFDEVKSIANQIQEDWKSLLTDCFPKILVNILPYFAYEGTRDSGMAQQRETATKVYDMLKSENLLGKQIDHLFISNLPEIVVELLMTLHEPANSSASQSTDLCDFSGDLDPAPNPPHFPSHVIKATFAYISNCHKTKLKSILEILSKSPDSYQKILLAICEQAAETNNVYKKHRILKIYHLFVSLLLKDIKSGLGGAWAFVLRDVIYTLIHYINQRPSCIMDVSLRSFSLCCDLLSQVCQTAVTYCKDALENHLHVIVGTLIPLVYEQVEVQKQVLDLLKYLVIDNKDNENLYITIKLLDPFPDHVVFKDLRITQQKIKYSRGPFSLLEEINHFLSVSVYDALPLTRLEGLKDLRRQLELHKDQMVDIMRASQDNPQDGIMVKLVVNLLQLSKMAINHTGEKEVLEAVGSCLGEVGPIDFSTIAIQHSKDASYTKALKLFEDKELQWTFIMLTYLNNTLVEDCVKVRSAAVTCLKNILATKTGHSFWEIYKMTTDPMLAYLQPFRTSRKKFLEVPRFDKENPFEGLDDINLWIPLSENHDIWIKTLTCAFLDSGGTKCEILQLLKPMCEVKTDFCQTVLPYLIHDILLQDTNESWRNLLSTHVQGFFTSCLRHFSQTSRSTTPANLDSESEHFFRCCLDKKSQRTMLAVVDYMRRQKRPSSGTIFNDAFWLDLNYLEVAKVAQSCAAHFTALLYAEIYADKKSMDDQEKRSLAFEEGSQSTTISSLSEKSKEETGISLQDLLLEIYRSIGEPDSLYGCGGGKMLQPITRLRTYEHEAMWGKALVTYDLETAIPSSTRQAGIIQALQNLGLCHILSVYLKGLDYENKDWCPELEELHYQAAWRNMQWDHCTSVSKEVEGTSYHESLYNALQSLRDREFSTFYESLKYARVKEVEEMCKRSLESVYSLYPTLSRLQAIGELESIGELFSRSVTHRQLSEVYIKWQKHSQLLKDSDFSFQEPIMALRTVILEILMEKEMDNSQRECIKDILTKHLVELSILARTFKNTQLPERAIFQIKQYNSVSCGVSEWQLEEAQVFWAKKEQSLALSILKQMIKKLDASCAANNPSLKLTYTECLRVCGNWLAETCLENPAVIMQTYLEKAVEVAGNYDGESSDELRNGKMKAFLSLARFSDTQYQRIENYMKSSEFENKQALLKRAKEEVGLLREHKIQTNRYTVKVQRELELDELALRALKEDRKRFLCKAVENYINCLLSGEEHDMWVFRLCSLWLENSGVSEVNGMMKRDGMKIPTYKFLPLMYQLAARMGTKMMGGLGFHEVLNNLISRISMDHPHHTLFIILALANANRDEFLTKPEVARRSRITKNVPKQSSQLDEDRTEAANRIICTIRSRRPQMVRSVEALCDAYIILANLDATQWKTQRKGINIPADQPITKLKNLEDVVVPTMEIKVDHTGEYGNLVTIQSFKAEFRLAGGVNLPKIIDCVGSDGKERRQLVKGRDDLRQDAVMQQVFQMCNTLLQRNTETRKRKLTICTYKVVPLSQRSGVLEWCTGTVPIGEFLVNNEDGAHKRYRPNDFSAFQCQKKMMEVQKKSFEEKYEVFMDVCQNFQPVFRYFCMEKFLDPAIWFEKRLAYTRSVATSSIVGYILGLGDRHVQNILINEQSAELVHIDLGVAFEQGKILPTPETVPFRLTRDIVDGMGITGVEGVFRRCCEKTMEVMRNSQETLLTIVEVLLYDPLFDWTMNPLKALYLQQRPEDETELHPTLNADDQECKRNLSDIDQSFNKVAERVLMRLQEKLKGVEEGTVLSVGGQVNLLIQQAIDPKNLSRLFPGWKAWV
Chain of Cytochrome P450 3A4 (P08684 whole entry): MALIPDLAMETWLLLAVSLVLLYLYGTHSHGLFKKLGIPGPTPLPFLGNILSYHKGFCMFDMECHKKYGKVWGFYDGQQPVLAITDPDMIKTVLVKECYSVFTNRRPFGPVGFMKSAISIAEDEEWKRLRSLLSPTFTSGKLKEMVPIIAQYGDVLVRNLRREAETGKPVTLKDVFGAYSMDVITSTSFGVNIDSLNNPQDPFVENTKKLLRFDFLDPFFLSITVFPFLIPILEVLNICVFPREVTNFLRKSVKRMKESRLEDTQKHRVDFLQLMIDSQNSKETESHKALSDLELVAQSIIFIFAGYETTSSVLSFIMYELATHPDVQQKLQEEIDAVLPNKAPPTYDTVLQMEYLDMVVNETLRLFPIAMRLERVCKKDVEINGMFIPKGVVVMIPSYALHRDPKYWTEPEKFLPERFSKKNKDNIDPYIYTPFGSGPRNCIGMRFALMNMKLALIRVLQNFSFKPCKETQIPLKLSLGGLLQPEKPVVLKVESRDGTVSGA

Row | IC50 [1] [µM] | IC50 [2] [µM] | IC50 [3] [µM] | SMILES | further results
1 | > 100 | > 100 |  | O=c1cc(N2CCOCC2)oc2c1ccc1ccccc12 | 
2 | 0.18 | > 8 | > 8 | Nc1ncc(-c2cccnc2)nc1C(=O)Nc1ccccc1 | IC50 [4]: 2 µM
3 | 0.62 | > 8 | > 8 | Nc1ncc(-c2ccccc2)nc1C(=O)Nc1ccccc1 | IC50 [5]: > 2.5 µM; IC50 [4]: > 100 µM
4 | 7.1 | > 8 | > 8 | Nc1nccnc1C(=O)Nc1ccccc1 | 
5 | 5.2 | > 8 | > 8 | Nc1ncc(Br)nc1C(=O)Nc1ccccc1 | 
6 | 3 | > 8 | > 8 | Nc1ncc(C2CCCCC2)nc1C(=O)Nc1ccccc1 | 
7 | 2.1 | > 8 | > 8 | Nc1ncc(C2=CCCCC2)nc1C(=O)Nc1ccccc1 | 
8 | 0.64 | > 8 | 5 | Nc1ncc(-c2ccncc2)nc1C(=O)Nc1ccccc1 | 
9 | 0.024 | 0.32 | 0.72 | N#Cc1ccccc1-c1cnc(N)c(C(=O)Nc2ccccc2)n1 | 
10 | 0.13 | 3 | 2 | C[S+]([O-])c1ccccc1-c1cnc(N)c(C(=O)Nc2ccccc2)n1 (stereo not given) | 
11 | 1.3 | > 8 | > 8 | CS(=O)(=O)c1ccccc1-c1cnc(N)c(C(=O)Nc2ccccc2)n1 | 
12 | 2.4 | > 8 | > 8 | Nc1ncc(-c2ccccc2O)nc1C(=O)Nc1ccccc1 | 
13 | 0.74 | > 8 | > 8 | COc1ccccc1-c1cnc(N)c(C(=O)Nc2ccccc2)n1 | 
14 | 0.7 | > 8 | 3.8 | Nc1ncc(-c2ccccc2Cl)nc1C(=O)Nc1ccccc1 | 
15 | 1.4 | > 8 | 1.4 | Cc1ccccc1-c1cnc(N)c(C(=O)Nc2ccccc2)n1 | 
16 | 0.4 | > 8 | 2.2 | N#Cc1cccc(-c2cnc(N)c(C(=O)Nc3ccccc3)n2)c1 | 
17 | 0.34 | 6.6 | 0.74 | CS(=O)(=O)c1cccc(-c2cnc(N)c(C(=O)Nc3ccccc3)n2)c1 | 
18 | 0.54 | > 8 | 2.2 | Nc1ncc(-c2cccc(O)c2)nc1C(=O)Nc1ccccc1 | 
19 | 2.2 | > 8 | 4.2 | COc1cccc(-c2cnc(N)c(C(=O)Nc3ccccc3)n2)c1 | 
20 | 1.6 | > 8 | > 8 | Nc1ncc(-c2cccc(Cl)c2)nc1C(=O)Nc1ccccc1 | 
21 | 0.56 | > 8 | > 8 | Cc1cccc(-c2cnc(N)c(C(=O)Nc3ccccc3)n2)c1 | 
22 | 0.18 | > 8 | > 8 | N#Cc1ccc(-c2cnc(N)c(C(=O)Nc3ccccc3)n2)cc1 | 
23 | 0.32 | 5.8 | 1.8 | Nc1ncc(-c2ccc(O)cc2)nc1C(=O)Nc1ccccc1 | 
24 | 1.5 | > 8 | 6.6 | COc1ccc(-c2cnc(N)c(C(=O)Nc3ccccc3)n2)cc1 | 
25 | 2.4 | > 8 | > 8 | Nc1ncc(-c2ccc(Cl)cc2)nc1C(=O)Nc1ccccc1 | 

Row | IC50 [1] [µM] | IC50 [2] [µM] | IC50 [3] [µM] | SMILES | further results
26 | 1.7 | > 8 | > 8 | Cc1ccc(-c2cnc(N)c(C(=O)Nc3ccccc3)n2)cc1 | 
27 | 0.11 | 2.9 | 1.2 | NC(=O)c1ccc(-c2cnc(N)c(C(=O)Nc3ccccc3)n2)cc1 | 
28 | 0.18 | 2.6 | 7 | CNC(=O)c1ccc(-c2cnc(N)c(C(=O)Nc3ccccc3)n2)cc1 | 
29 | 0.1 | > 8 | > 8 | Nc1ncc(-c2ccc(C(=O)N3CCC3)cc2)nc1C(=O)Nc1ccccc1 | IC50 [5]: 1 µM
30 | 0.054 | > 8 | > 8 | CN(C)C(=O)c1ccc(-c2cnc(N)c(C(=O)Nc3ccccc3)n2)cc1 | IC50 [5]: 2 µM
31 | 0.054 | > 8 | 2.8 | Nc1ncc(-c2ccc(C(=O)N3CCCC3)cc2)nc1C(=O)Nc1ccccc1 | IC50 [5]: 1.4 µM
32 | 0.026 | > 8 | > 8 | Nc1ncc(-c2ccc(C(=O)N3CCCCC3)cc2)nc1C(=O)Nc1ccccc1 | IC50 [5]: 6.5 µM
33 | 0.048 | > 8 | > 8 | CN(C)C(=O)c1ccc(-c2cnc(N)c(C(=O)Nc3ccccc3)n2)cc1Cl | IC50 [5]: 12 µM
34 | 0.056 | > 8 | 6.8 | C[S+]([O-])c1ccc(-c2cnc(N)c(C(=O)Nc3ccccc3)n2)cc1 (stereo not given) | IC50 [5]: 5.4 µM
35 | 0.012 | > 8 | 5.8 | CCS(=O)(=O)c1ccc(-c2cnc(N)c(C(=O)Nc3ccccc3)n2)cc1 | IC50 [5]: 1.5 µM
36 | 0.008 | > 8 | 5.6 | CC(C)S(=O)(=O)c1ccc(-c2cnc(N)c(C(=O)Nc3ccccc3)n2)cc1 | IC50 [5]: 1 µM
37 | 0.014 | 5.4 | > 8 | CCCS(=O)(=O)c1ccc(-c2cnc(N)c(C(=O)Nc3ccccc3)n2)cc1 | IC50 [5]: 2 µM
38 | 0.01 | 6.6 | > 8 | CCC(C)S(=O)(=O)c1ccc(-c2cnc(N)c(C(=O)Nc3ccccc3)n2)cc1 (stereo not given) | IC50 [5]: 1.6 µM
39 | 0.006 | > 8 | > 8 | CC(C)(C)S(=O)(=O)c1ccc(-c2cnc(N)c(C(=O)Nc3ccccc3)n2)cc1 | IC50 [5]: 1 µM
40 | 0.012 | > 8 | > 8 | CC(CN(C)C)S(=O)(=O)c1ccc(-c2cnc(N)c(C(=O)Nc3ccccc3)n2)cc1 (stereo not given) | IC50 [5]: 0.42 µM; Papp A→B [6]: 170 nm/s; Papp B→A [7]: 230 nm/s; IC50 [8]: 1.1 µM; Activity [9]: Non-toxic; fold change (FC) [10]: 7; fold change (FC) [11]: 1.1; Ki [12]: 0.006 µM
41 | 0.008 | > 8 | 3.2 | CC(CCO)S(=O)(=O)c1ccc(-c2cnc(N)c(C(=O)Nc3ccccc3)n2)cc1 (stereo not given) | IC50 [5]: 0.38 µM
42 | 0.01 | 5 | 4.4 | Nc1ncc(-c2ccc(S(=O)(=O)[C@@H]3CCOC3)cc2)nc1C(=O)Nc1ccccc1 | IC50 [5]: 0.46 µM
43 | 3.56 | > 8 | > 8 | CS(=O)(=O)c1ccc(-c2cnc(N)c(C(=O)NC3CCCCC3)n2)cc1 | 
44 | 0.03 | 0.38 | 2.1 | CS(=O)(=O)c1ccc(-c2cnc(N)c(-c3nc4ccccc4[nH]3)n2)cc1 | 
45 | 0.036 | 0.84 | 1.4 | CS(=O)(=O)c1ccc(-c2cnc(N)c(-c3nc4ccccc4o3)n2)cc1 | 
46 | 0.022 | 0.72 | 2.9 | CS(=O)(=O)c1ccc(-c2cnc(N)c(-c3nc4ccccc4s3)n2)cc1 | 
47 | 0.023 | 0.12 | 2.4 | CS(=O)(=O)c1ccc(-c2cnc(N)c(-c3cc4ccccc4[nH]3)n2)cc1 | 
48 | > 100 |  |  | O=c1cc(-c2cccc3c2Sc2ccccc2S3)oc(N2CCOCC2)c1 [KU-55933] | IC50 [13]: 9.3 µM
49 | 7.2 | 1740 |  | COc1cc2c(c(OC)c1OC)-c1c(cc3c(c1OC)OCO3)CC(C)C(C)C2 (stereo not given) [SCHISANDRIN B] | 

Row | SMILES | IC50 [1] [µM] | IC50 [2] [µM] | IC50 [3] [µM] | further results
50 | CS(=O)(=O)c1ccc(-c2cnc(N)c(C(=O)Nc3ccccc3)n2)cc1 | 0.026 | > 8 | 4.4 | 
51 | Cn1c(=O)c2c(ncn2C)n(C)c1=O [CAFFEINE] | 1100 | 200 | 10000 | IC50 [13]: 400 µM
